Shown are actives, neighbours in structure and some others; about 2.5% of the full set was active somewhere.
Beta2AR agonist – human beta-2 adrenergic receptor agonism by FAP. P07550. Am2.2-beta2AR cells, FAP receptor internalization, flow cytometry. response, % (no concentration beside the values). 340,000 compounds, 0.43% hits. AID 504454;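 active = response above a set limit, near 3 SD of response in nonfluorescent compounds, cut at about 42% in these data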
MBD2 DNA inh – inhibitors of human MBD2 binding to methylated oligonucleotide | Q9UBB5 | TR-FRET | inhibition, % at 4.4 µM | 370,000 compounds, 0.31% hits | AID 686964; in the data active = inhibition above about 13%
Target sequence (Q9UBB5 whole entry, looked up): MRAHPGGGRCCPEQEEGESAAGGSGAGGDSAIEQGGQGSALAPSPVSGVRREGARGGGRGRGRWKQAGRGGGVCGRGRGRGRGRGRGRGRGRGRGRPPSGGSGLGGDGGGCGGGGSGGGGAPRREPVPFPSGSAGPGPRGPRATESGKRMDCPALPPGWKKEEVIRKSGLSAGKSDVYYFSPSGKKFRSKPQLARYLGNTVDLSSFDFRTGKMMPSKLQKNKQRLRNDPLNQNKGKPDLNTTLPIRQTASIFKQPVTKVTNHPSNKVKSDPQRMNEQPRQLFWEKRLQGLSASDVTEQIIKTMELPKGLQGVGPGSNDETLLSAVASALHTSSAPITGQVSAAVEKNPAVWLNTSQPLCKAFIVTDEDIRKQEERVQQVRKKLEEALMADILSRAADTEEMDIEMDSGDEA
Rin1-Abl PPI inh – inhibitors of human Rin1-Abl protein interaction | inhibition, % at 7.35 µM | P00519+Q13671 | TR-FRET Rin1/Abl binding, biochemical | 360,000 compounds, 0.4% hits; in the data active = inhibition above about 5%, passing the limit was not always enough
Arr AP2 block – inhibitors of human beta-arrestin and AP2 interaction; FITC-arrestin peptide / GST-AP2 beads, flow cytometry; AP2 beta2 appendage carries R879A mutation; inhibition, % at 10 µM; 340,000 compounds, 0.31% hits; AID 504490;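 active = inhibition above a set limit, near 3 SD of compounds lacking own fluorescence, cut at about 54% in these data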
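test system = AP2 appendage R879A on GSH beads | buffer or medium = PBS plus Tween 20 (0.05%) and BSA (0.1%) | incubation = 12 min plus 1 h, RT | detection = bead flow cytometry, FITC channel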
UHRF1 binding – UHRF1 methyl-DNA binding inhibition. Q96T88. UHRF1 binding to methylated oligo, TR-FRET. inhibition, % at 4.4 µM. 370,000 compounds, 0.75% hits. AID 687016; in the data active = inhibition above about 21%;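 also: UHRF1 SRA domain binding a hemimethylated CpG hairpin DNA probe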
ABHD5 PLIN5 PPI – inhibitors of human ABHD5-perilipin-5 interaction | AID 602281 | inhibition, % at 4 µM | 360,000 compounds, 0.78% hits | Split G. princeps luciferase complementation, luminescence, 4 h | Q00G26+Q8WTS1;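 active = inhibition above the mean inhibition across every tested compound plus 3 SD, cut at about 22% in these data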
Of the large screens only hits and unclear results are named; the others gave an inactive call.

CCCn1c(=N)n(CC(O)COc2ccc(C)cc2)c2ccccc21 (centres undefined)	none
O=C(COC(=O)c1ccccc1Nc1ccccc1)NCc1ccco1	UHRF1 binding 21
O=C(CCNC(=O)c1ccc(Br)cc1)Nc1cccc(S(=O)(=O)N2CCCCCC2)c1	none
CCN(CC)CCCNC(=O)c1oc(=O)c2ccccc2c1-c1ccc(C)cc1	none (no result: Beta2AR agonist, Rin1-Abl PPI inh, Arr AP2 block, ABHD5 PLIN5 PPI)
Cc1cc(C)cc(CN2CCC(Oc3ccc(C(=O)N4CCCC4)cc3)CC2)c1	none
COC(=O)CNC(=O)[C@H](Cc1ccccc1)NC1(C(=O)NCCc2c[nH]c3ccccc23)CCCCC1	none (no result: Beta2AR agonist, Rin1-Abl PPI inh, Arr AP2 block, ABHD5 PLIN5 PPI)
CN(C(=O)[C@@H](C1CC1)[C@@H](O)c1ccc(Cl)cc1)c1ccccc1	none (no result: Beta2AR agonist, Rin1-Abl PPI inh, Arr AP2 block, ABHD5 PLIN5 PPI)
CSCCC(NC(=O)c1ccccc1)C(=O)OCC(=O)NCc1ccco1 (centres undefined)	UHRF1 binding 27
COc1cc2c(cc1OC)C(c1ccc(Br)cc1)NC(=O)C2 (centres undefined)	none
COc1ccc(-n2c(COc3ccc(Cl)cc3)nnc2SCC(=O)Nc2ccc3c(c2)OCO3)cc1	none (no result: Beta2AR agonist, Rin1-Abl PPI inh, Arr AP2 block, ABHD5 PLIN5 PPI)
CCN(C(=O)COC(=O)c1cc([N+](=O)[O-])ccc1N1CCOCC1)C1CCCCC1	UHRF1 binding 26
O=C(CSc1nnc(-c2cccs2)o1)Nc1cccc2ccccc12	none (no result: Beta2AR agonist, Rin1-Abl PPI inh, Arr AP2 block, ABHD5 PLIN5 PPI)
O=C(NNc1ccccc1Br)C(=O)n1ccc2ccccc21	UHRF1 binding 66
COc1c(C)cccc1C(=O)Nc1ccc(N2CCN(C(=O)c3ccccc3C)CC2)cc1	UHRF1 binding 27
O=C(COc1ccc([N+](=O)[O-])cc1)Nc1cc(S(=O)(=O)N2CCCCC2)ccc1N1CCCCC1	UHRF1 binding 22
C[C@@H]1CN([C@H](C)CO)S(=O)(=O)c2ccc(Br)cc2O[C@@H]1CN(C)Cc1ccc(-c2ccccc2)cc1	UHRF1 binding 21 (no result: Beta2AR agonist, Arr AP2 block)
COC(=O)c1ccc(C2NC(=S)N(c3ccccc3)C(C)=C2C(=O)Nc2ccccc2OC)cc1 (centres undefined)	Beta2AR agonist 46
Cc1ccccc1-c1ccc2c(c1)O[C@H](CN(C)C(=O)C1CC1)[C@@H](C)CN([C@@H](C)CO)S2(=O)=O	none (no result: Beta2AR agonist, Arr AP2 block)
CCOC(=O)CCC(NC(=O)CC(=O)NC(CCC(=O)OCC)C(=O)OCC)C(=O)OCC (centres undefined)	UHRF1 binding 36
CC(CNC(=O)CN1C(=O)CCSc2ccccc21)c1ccccc1 (centres undefined)	none
COc1ccc(CN2c3ccccc3C(=O)CS2(=O)=O)cc1OC	none (no result: Beta2AR agonist, Rin1-Abl PPI inh, Arr AP2 block, ABHD5 PLIN5 PPI)
O=C(CSc1nnc(-c2ccncc2)n1-c1ccccc1)Nc1cccc2ccccc12	none (no result: Beta2AR agonist, Rin1-Abl PPI inh, Arr AP2 block, ABHD5 PLIN5 PPI)
O=C(CSc1nc(-c2ccccc2Cl)ns1)c1ccc(Cl)cc1	UHRF1 binding 32
Cc1cccc(C)c1-n1nnnc1C(c1ccnc2ccccc12)N1CCN(CCN(C)C)CC1 (centres undefined)	none (no result: Beta2AR agonist, Rin1-Abl PPI inh, Arr AP2 block)
C=CCOc1ccc(C2NC(=O)c3ccccc3O2)cc1 (centres undefined)	none
CN(Cc1ccccc1N1CCCC1)C(=O)c1cc2ccccc2o1	none
CC(=O)Nc1ccc(NCN2C(=O)C3C4CCC(C4)C3C2=O)cc1 (centres undefined)	UHRF1 binding 29
Cc1cc(C(=O)COC(=O)c2ccc(O)cc2)c(C)n1-c1ccccc1F	UHRF1 binding 21
CCCCCCCCN1C(=O)[C@@H](CC(=O)NCc2ccccc2)C[C@@]2(C(=O)OC)C1=C[C@H](COCc1ccccc1)O[C@@H]2C	none (no result: Beta2AR agonist, Rin1-Abl PPI inh, Arr AP2 block, ABHD5 PLIN5 PPI)
COC(=O)c1cc(OC)nc(OC)c1	none
O=C(OCn1ncc(Br)c(Br)c1=O)c1ccccc1Cl	Beta2AR agonist 49 (no result: MBD2 DNA inh, UHRF1 binding)
COC(=O)[C@]12C[C@H](CC(=O)NCCCCc3ccccc3)C(=O)N(Cc3cccc4ccccc34)C1=C[C@H](COCc1ccccc1)O[C@@H]2C	none (no result: Beta2AR agonist, Rin1-Abl PPI inh, Arr AP2 block, ABHD5 PLIN5 PPI)
O=C(Cc1c[nH]c2ccccc12)OCC(=O)c1ccccc1	UHRF1 binding 29
COc1ccc(CNC(=O)c2sc(=O)n(Cc3cc(C(C)=O)ccc3OC)c2C)cc1	UHRF1 binding 22 (no result: Beta2AR agonist, Arr AP2 block)
